Published values collected from several papers.
Each line is one published result; the experiments were not run side by side.
Target: Calcium/calmodulin-dependent protein kinase type IV (CAMK4, Homo sapiens, UniProt Q16566)
Sequence (Q16566 1-473, as in one of the studies): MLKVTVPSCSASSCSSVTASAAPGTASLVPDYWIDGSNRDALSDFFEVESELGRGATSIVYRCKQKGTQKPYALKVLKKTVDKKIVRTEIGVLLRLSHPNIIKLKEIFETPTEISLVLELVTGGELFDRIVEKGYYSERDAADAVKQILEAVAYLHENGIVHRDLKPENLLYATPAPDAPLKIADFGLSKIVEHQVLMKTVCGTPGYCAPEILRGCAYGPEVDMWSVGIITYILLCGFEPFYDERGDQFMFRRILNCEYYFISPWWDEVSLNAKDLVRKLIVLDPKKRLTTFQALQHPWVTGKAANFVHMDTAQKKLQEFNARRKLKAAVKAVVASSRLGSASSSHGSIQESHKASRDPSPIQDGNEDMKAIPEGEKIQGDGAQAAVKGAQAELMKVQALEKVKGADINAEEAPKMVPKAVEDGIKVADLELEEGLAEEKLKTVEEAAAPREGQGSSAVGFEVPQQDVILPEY

Structure (SMILES)	effect on	technique	concentration	remaining binding
C[C@H](c1ccnc(Nc2nc3ccc(-c4cc(N(C)C)ncn4)cc3[nH]2)c1)N1CCN(C(=O)CC(F)(F)F)CC1	cell-free assay	competition with immobilised ligand	0.1 µM	100%
O=C(NCCCN1CCOCC1)c1ccc(Nc2ncc(Cl)c(-c3ccc(Cl)s3)n2)cc1	binding	competition with immobilised ligand	1 µM	100%
Cc1cc(-n2nc(Cc3cc(F)cc(C(F)(F)F)c3)nc2C)ccc1C(N)=O	cell-free assay	competition with immobilised ligand	1 µM	100%
O=C(NCC1CCOCC1)c1n[nH]cc1NC(=O)c1c(F)cccc1F	binding	competition with immobilised ligand	1 µM	100%
C[C@@H](c1ccc(-n2cnc3c(N)ncnc32)cc1)N1CCc2nn(C)c(Cc3ccccc3)c2C1=O	binding	competition with immobilised ligand	0.1 µM	100%
COc1ccc2c(O[C@@H]3C[C@H]4C(=O)N[C@]5(C(=O)O)CC5/C=C\CCCCC[C@H](NC(=O)OC5CCCC5)C(=O)N4C3)cc(-c3csc(NC(=O)C(C)C)n3)nc2c1C (stereo partly shown)	cell-free assay	competition with immobilised ligand	1 µM	95%
CN(CCCC(F)(F)F)c1nccc(-c2cnn3ncccc23)n1	binding		1 µM	64%
O=C(c1ccc(Nc2nccc(-c3cc4ccccc4s3)n2)cc1)N1CCC(N2CCCC2)CC1	binding	competition with immobilised ligand	1 µM	100%
C=CC(=O)N1CCC(C(=O)NCC(=O)N2CCN(c3nc(-c4cnc(N)nc4C(F)F)nc(N4CCOCC4)n3)CC2)CC1	binding	competition with immobilised ligand	1 µM	86%
N[C@@H]1CCN(c2nccc(-c3cnn4ncccc34)n2)C1	binding		1 µM	100%
CS(=O)(=O)c1cc(C2(NC(=O)c3cncc4c3cnn4-c3ccc(F)cc3)CC2)ccn1	cell-free assay	competition with immobilised ligand	1 µM	100%
O=C(c1ccc(Nc2ncc(Cl)c(-c3ccc(Cl)s3)n2)cc1)N1CCC(N2CCCC2)CC1	binding	competition with immobilised ligand	1 µM	100%
Cc1cnn2ncc(-c3ccnc(N(C)C)n3)c2c1	binding		1 µM	86%
Nc1ncc2c(n1)-c1c([nH]c3ccc(C#CC4CC4)cc13)CCCC2	binding	competition with immobilised ligand	1 µM	100%
CN(C)c1ncc(F)c(-c2cnn3ncccc23)n1	binding		1 µM	100%
CNC(=O)[C@@H]1CC[C@@H](n2c(-c3ccc4cnccc4c3)nc3ccc(C(=O)NCc4cccc(C(N)=O)c4)cc32)C1	binding	competition with immobilised ligand	1 µM	100%
CNC(=O)Nc1ccc2c(c1)[C@@]1(CC2)OC(=O)N(CC(=O)N(Cc2ccc(F)cc2)[C@@H](C)C(F)(F)F)C1=O	cell-free assay	competition with immobilised ligand	1 µM	85%
CN(C)c1nccc(-c2cnc3ncccn23)n1	binding		1 µM	100%
CC1=C(C#N)[C@@H](c2ccc3[nH]nc(C)c3c2)C(C#N)=C(c2ccc(Cl)cc2)N1	cell-free assay	competition with immobilised ligand	1 µM	31.8%
C[C@H]1CCN(c2nccc(-c3cnn4ncccc34)n2)C1	binding		1 µM	90%
C[C@H](NC(=O)c1cnc2n1[C@](C)(Cc1ccc(C#N)cc1)C(=O)N2c1cc(Cl)c(F)c(Cl)c1)C(=O)NC1(c2ccccn2)CC1	cell-free assay	competition with immobilised ligand	1 µM	100%
F[C@@H]1CCN(c2nccc(-c3cnn4ncccc34)n2)C1	binding		1 µM	79%
